In the EternaBench riboswitch data:

Tested on: MS2 coat protein
Assay: apparent Kd, MS2 coat protein; higher = weaker binding; RNA-MaP array; FMN 200 µM where present
Summary of the method: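 Designs were transcribed by stalled E. coli RNA polymerase on Illumina sequencing-chip clusters. They were titrated with SNAP-549-labelled MS2 coat protein from 0.7 or 1.5 nM, doubling to 3 µM, in 100 mM Tris-HCl pH 7.5, 80 mM KCl, 4 mM MgCl2, BSA, DTT, yeast tRNA and Tween-20, without and then with constant ligand. The apparent Kd is the median of filtered per-cluster fits after normalisation of green signal to red-channel RNA signal and control-cluster median Fmax.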

[1] = designed as: ON switch for flavin mononucleotide, no ligand
[2] = ligand present: flavin mononucleotide, designed as: ON switch for flavin mononucleotide
[3] = designed as: OFF switch for flavin mononucleotide, no ligand
[4] = ligand present: flavin mononucleotide, designed as: OFF switch for flavin mononucleotide

Sequence	apparent Kd [1]	apparent Kd [2]	apparent Kd [3]	apparent Kd [4]
GAGUGGAAGUAAGGAUAUAUAAUGAUAAUCACAGUAGAAGGUACUAACAUGAGGAUCACCCAUGUAGGACUAUACCAGAGAGGG	17.4 nM	16 nM	–	–
AAGCGCUACAUGAGGAUCACCCAUGUUCCGAGGCAGAUUUCACAGGAUAUCCCAAUUGGCCCAAGGGAGAAGGGUGAUGGCCAA	79.1 nM	23.6 nM	–	–
GUGGCACAUGAGGAUCACCCAUGUCAGGAUAUCGCGUGGUUUUUUUCGGCCGCGCGCGCGAGAAGGGACGUCUU	–	–	31.1 nM	29.1 nM
CCUGAGUCAGGAUAUUGUACCGGCCUGAAGCCAGACCGACCCAAGAAGGGACAUGAGGAUCACCCAUGUGAAAA	–	–	23.1 nM	24.7 nM
AAACACGGACAUGAGGAUCACCCAUGUAAUAAUAACAUUGGGAGAAGGCCGAUUGCAAAGCAAUCGGAGGAUAUUCAUACCGUG	279 nM	447 nM	–	–
AAACUCAGAGGAUAUACAUAACACAGACUCUUCAUGCGUUCACAUGAGGAUCACCCAUGUAGAAGGCUGACAAC	–	–	23.2 nM	85.1 nM
AUAUGAUAGAUAGGAUAUACAGUGGAUUUAUAAGUAGAAGGAUCAAGUGGGAAUUAUACAUGAGGAUCACCCAUGUUUUUGGAU	68.2 nM	45.8 nM	–	–
AUACUAAAUGAAGGAUAUCUAAGCAUAAACCUGAGAGAAGGUCAUUUUUACAUGAGGAUCACCCAUGUUGUGGUUAAUGGGUUA	–	–	216 nM	317 nM
AGCUAGUCAGGAUAUACAAACAUGUCAAAAGACGUGAGGGAACAUGAGGAUCACCCAUGUAGAAGGGACUAGCA	–	–	53.6 nM	195 nM
CCGGGACAUGAGGAUCACCCAUGUUUCGUUUGUAGUAAAGCACAGGAUAUGAUGAAACAGGUUUCUCAGAAGGGUGUUCCGAAA	91 nM	75.4 nM	–	–
AGUGUCAUCGAGAAGGCCUUGACAUGAGGAUCACCCAUGUUAUAACAUGGGAGGAUAUCGAUGAUACAGCUACGUUUCGUAGCA	509 nM	46.7 nM	–	–
GUCAGCUCGUGAGGAUAUACAUGUGCUGGAGACAGCACUAAUAGAAUCACAUGAGGAUCACCCAUGUAGAAGGCACGAGCUGAU	–	–	17 nM	41.2 nM
GCGCUUAUACAGAAGGCCAUAUACAUGAGGAUCACCCAUGUUACAUGGUGGAGGAUAUGUUAUUUAUUACAGGUAGAUGAGCGC	4.71 nM	5.32 nM	–	–
AAAAAACAUGAGGAUCACCCAUGUCCUCGGACAUGAGGAUAUGUACAGACUUCGGUCUGUACAGAAGGCAUGUCAA	658 nM	585 nM	–	–
GUCAGCUCGUGAGGAUAUACAUCACUGCUUCGGCAGUGUAUUAACAUCACAUGAGGAUCACCCAUGUAGAAGGCACGAGCUGAU	–	–	16 nM	22.7 nM
AGAAACUACGAGAAGGACAUGUGGUCCAAAACAAACAUGAGGAUCACCCAUGUAGGAUAUCGUAGUUUCAGGAUCGUGAGAUCA	–	–	284 nM	61.8 nM
AAAAAGUCAGGAUAUGCGAAGGCGUCUGAUAGACGAGGCUAGCAGAAGGGACAUGAGGAUCACCCAUGUGGAAA	–	–	79.4 nM	135 nM
GCCGAUUAAGUGAGGAUAUACCUAUGGAUACAUAGGUAGAAGGUACAUGAGGAUCACCCAUGUUCCUUAACGGC	–	–	11.4 nM	13.2 nM
AGUCGGAGCAGAGGAUAUUACAUGAGGAUCACCCAUGUGGAAAAACCAAGCUGGAAACAGCAAUGUAAGAAGGCUGCUCCGACA	–	–	497 nM	879 nM
GAGAUUUUGUAAGGAUAUACUCUGUGAUGAAGAGUAGAAGGUACUUACAUGAGGAUCACCCAUGUUUAACGAGAUACUAAUCGU	57 nM	23.3 nM	–	–
UGAAUCAAUACAGGAUAUGGUGACGCACAUGAGGAUCACCCAUGUCCGCAGCGUGCUAAGCACGCCCAGAAGGGUAUUGAUCUG	1010 nM	81 nM	–	–

Sequence	apparent Kd [1]	apparent Kd [2]	apparent Kd [3]	apparent Kd [4]
UUAAUCUAUACAGGAUAUCCAUACGGUGCAUACGGAGAAGGGUAACAAUCAUGAGGACAUGAGGAUCACCCAUGUUCUGACCAU	7.23 nM	6.35 nM	–	–
CUAUCGUUGCAGAAGGUUAAAUAAUUUCUCAUCAUGUUUACAUGAGGAUCACCCAUGUAUUUGUUGAAGGAUAUGCAAGUGUUG	–	–	8.67 nM	7.92 nM
GGUCCAUCAUGAGGAUAUGGCACCUUAUUGGUGCCAGAAGGCAUGUGUAUACACAUGAGGAUCACCCAUGUAAUAAAUUGGACC	144 nM	22.2 nM	–	–
UAUCGAGUAGCAGGAUAUUAUGUGGCUAAUUCCGAGUCUGAUGCUUCACAUGAGGAUCACCCAUGUAAGAAGGGCUAACUCGGG	–	–	26.2 nM	63.7 nM
GCGUCUCCUGUCAGGAUAUGCACCGGCUCGCCGGCGUAGAAGGGACAUGAGGAUCACCCAUGUGGUCUACACUU	–	–	–	339 nM
GUAGCUAUCGGAGGAUAUUCAUACCGGAAACGGACAUGAGGAUCACCCAUGUAGCGAAAGCCUUGGGAGAAGGCCGAUAGCUAC	919 nM	103 nM	–	–
GGAUAGGAGAGAGGAUAUACGUGCUAGAGAUACUAGCAAAAUUUCCUCACAUGAGGAUCACCCAUGUAGAAGGCUGUCCUAUCG	–	–	11.1 nM	210 nM
ACUACUUACUAGGAUAUCAGAGUCGAAAGACUCUGAGAAGGAGUAACAUGAGGAUCACCCAUGUGUCCUAUAGU	–	–	17.9 nM	29.4 nM
AGGGUAGUAGGAUAUACAUGAGGAUCACCCAUGUUUCCAUUACGUGACUGGUCCUAGUGUAGAAGGGCUAGCAC	–	–	–	17.4 nM
AAACAUGUCCGAGGAUAUCUGGAAACAUUUUCAAGAGAAGGCGGACAUGAGGAUCACCCAUGUCUCUCCUCAUCCAAUCCAAGU	–	–	9.36 nM	46.4 nM
UCCUUAUCGGUCAGGAUAUACACCCGUUUCUCCUUGUAGAAGGGACAUGAGGAUCACCCAUGUACUGUACAUUU	–	–	30 nM	31 nM
CCGGAAAGGGAGGAUAUAGGAGUCGAUAGACACCUAGAAGGCCUGACAUGAGGAUCACCCAUGUGUCCUACCGG	–	–	15 nM	25 nM
UUAUUUUUACAGAAGGUUUAAUAAUAUGUAUGAGAAGGAUAUGUAACAUGAGGAUCACCCAUGUUUUAUUUAUAUGAGGUUCAU	–	–	10.8 nM	9.27 nM
ACGCCCUGAGGAUAUCUUUUCCCGUACAUGAGGAUCACCCAUGUUUUCCUCCGUGCUUCGAGAGAAGGCAGGCCCA	–	–	807 nM	436 nM
AAGAAACAUGAGGAUCACCCAUGUAAUAAUAUGGGAGGAUAUACAAGGACAAUAGUCAAGGUAGAAGGCCUAAGAA	175 nM	27.5 nM	–	–
GGAGACCUCACAGGAUAUGCUGGACUUUGUCCAGCAGAAGGGUGGACAUGAGGAUCACCCAUGUGGUCUUCCAAAAUAUUUAAU	728 nM	139 nM	–	–
UGAGAUGUAGUAGGAUAUCAGGUUACAUGAGGAUCACCCAUGUUAGAUUGGUGGAUAGAUGUUGAUGAGAAGGACUUUUGAGUG	–	–	66.7 nM	116 nM
GAAUUAAAGAUCCAAUUUUACAACAUGAGGAUCACCCAUGUGCAGGAUAUCGUGUGUUUUAUAUUCGAGAAGGGCAAAUACAUU	–	–	100 nM	187 nM
CUAUAGAUAUGAGGAUAUGUAUAUCCAACAUGAGGAUCACCCAUGUUGAUGAUCACGUAUGUAAAGCAGAAGGCAUAUCUAUAG	–	6.41 nM	–	–
CAGUACUGAGGAUAUACAUGAGGAUCACCCAUGUGUUCCAGGUAGGAAACUAGCAAAAGUAGAAGGCAGUACUG	–	–	19 nM	127 nM
ACCAGUGCAUGAGGAUAUCACAUCGGUAUCCUCCAGUGCGGCGUUCGACAUGAGGAUCACCCAUGUGAGAAGGCAUGAACUCGG	–	–	15.6 nM	18.6 nM
